What all share (type): functional, organism-based
The test system of test [1] is Staphylococcus aureus. As to the kind of experiment: Antibacterial activity against Staphylococcus aureus by broth macrodilution method. In short, it runs like this: (§1)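 Broth macrodilution as in the antifungal test (NCCLS M27-P guideline). The medium was changed to Luria-Bertani (10 g/L Bactotryptone, 5 g/L Bactoyeast, 10 g/L NaCl, pH 7.5), and incubation was at 37 °C for 24 h.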

The test system of another test is Candida albicans. As to the kind of experiment: Antifungal activity against Candida albicans by broth macrodilution method. The procedure, abridged:
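Broth macrodilution following NCCLS document M27-P guidelines for antifungal susceptibility testing of yeast.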

The next test deals with Escherichia coli. Briefly: Antibacterial activity against Escherichia coli by broth macrodilution method. In short, it runs like this: as §1
In test [2] the test system is Staphylococcus aureus. As to the kind of experiment: Antibacterial activity against Staphylococcus aureus at 100 ug/mL by broth macrodilution method.

Calls of active or inactive are those of the source. The rule behind the calls is not given here.

As for `C/C(=C\CCc1ccoc1)C[C@H](O)C[C@@H](C)CCCc1ccoc1`, the result in the test on Staphylococcus aureus [1], with Candida albicans and in the test on Escherichia coli was inactive.
Turning to `C/C(=C\CCc1ccoc1)CC/C=C(\C)CCCc1ccoc1`, the result in the test with Staphylococcus aureus [1], in the test with Candida albicans and in the test with Escherichia coli was inactive.
As to `C[C@H](CCCc1ccoc1)CC(=O)C[C@@H](C)CCCc1ccoc1`, the result in the test with Staphylococcus aureus [1], in the test with Candida albicans and in the test with Escherichia coli was inactive.
In the case of `C/C(=C\CCc1ccoc1)CC(=O)C[C@@H](C)CCCc1ccoc1`, the result with Staphylococcus aureus [1], in the test with Candida albicans and in the test on Escherichia coli was inactive.
Regarding `C/C(=C\CCc1ccoc1)CC/C=C(\C)CCCC1=CC(=O)OC1`, the result with Staphylococcus aureus [1], with Candida albicans and in the test with Escherichia coli was inactive.
`COC(=O)/C(C)=C/CC/C(=C/CC/C(C)=C/CC/C(C)=C/CCc1ccoc1)C(=O)O`: the outcome in the test with Candida albicans and in the test with Escherichia coli was inactive. Further, the result in the test with Staphylococcus aureus [2] was Active.
Regarding `COC(=O)/C(=C\CC/C(C)=C/CC/C(C)=C/CCc1ccoc1)CC/C=C(\C)C(=O)O`, the outcome in the test on Staphylococcus aureus [1], in the test on Candida albicans and with Escherichia coli was inactive.

For the origin of these results see ChEMBL document CHEMBL1800041, “Bioactive terpenes from Spongia officinalis” (J Nat Prod, 2011).
